Laboratory results reported in ChEMBL document CHEMBL1142566, “Natural and synthetic 2,2-dimethylpyranocoumarins with antibacterial activity” (2005).
Activity calls are given as the source filed them. The calls are words filed in the database; no cut-off is given here.

Legend:
Assay type in all cases: functional
Staphylococcus aureus = test: Antimicrobial activity against Staphylococcus aureus ATCC 25923 after 24 hrs by disk diffusion assay
In short: (§1)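 Bauer-Kirby disk diffusion on trypticase Mueller-Hinton agar. Plates were seeded with ATCC reference strains to a final 10⁷ cell/mL. Test compounds were dissolved in DMSO and applied to 6 mm paper disks, with solvent-only disks as negative control. Plates were incubated 24 h at 37 °C. Inhibition zone diameter (mm) was averaged over three experiments and scored <7 (-), 7-10 (+), 11-16 (++), >16 (+++).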

[1] = tested on: Staphylococcus epidermidis; test: Antimicrobial activity against Staphylococcus epidermidis ATCC 12228 after 24 hrs by disk diffusion assay; in short: as §1
Pseudomonas aeruginosa = test: Antimicrobial activity against Pseudomonas aeruginosa ATCC 27853 after 24 hrs by disk diffusion assay; in short: as §1
Klebsiella pneumoniae = test: Antimicrobial activity against Klebsiella pneumoniae ATCC 13883 after 24 hrs by disk diffusion assay; in short: as §1
Proteus mirabilis = test: Antimicrobial activity against Proteus mirabilis after 24 hrs by disk diffusion assay; in short: as §1
Escherichia coli = test: Antimicrobial activity against Escherichia coli ATCC 25922 after 24 hrs by disk diffusion assay; in short: as §1
Enterobacter cloacae = test: Antimicrobial activity against Enterobacter cloacae ATCC 13047 after 24 hrs by disk diffusion assay; in short: as §1

SMILES	Activity (Staphylococcus aureus)	Activity [1]	Activity (Pseudomonas aeruginosa)	Activity (Klebsiella pneumoniae)	Activity (Proteus mirabilis)	Activity (Escherichia coli)	Activity (Enterobacter cloacae)	inhibition zone (IZ) (Staphylococcus aureus)	inhibition zone (IZ) [1]	inhibition zone (IZ) (Pseudomonas aeruginosa)	inhibition zone (IZ) (Klebsiella pneumoniae)	inhibition zone (IZ) (Proteus mirabilis)	inhibition zone (IZ) (Escherichia coli)	inhibition zone (IZ) (Enterobacter cloacae)
COc1cc2c(c3oc(=O)ccc13)[C@H](O)[C@H](O)C(C)(C)O2 (racemic)	inactive	inactive	inactive	inactive	inactive	inactive	inactive	–	–	–	–	–	–	–
CC1(C)Oc2ccc3ccc(=O)oc3c2[C@H](OC(=O)c2ccccc2)[C@H]1Br	–	–	–	–	–	–	–	7 mm	7 mm	7 mm	7 mm	7 mm	7 mm	7 mm
CC(=O)O[C@H]1c2c(ccc3ccc(=O)oc23)OC(C)(C)[C@@H]1Br	–	–	–	–	–	–	–	11 mm	11 mm	<7 mm	<7 mm	7 mm	<7 mm	<7 mm
CC(=O)OC1CC(C)(C)Oc2ccc3ccc(=O)oc3c21 (stereo not given)	inactive	inactive	inactive	inactive	inactive	inactive	inactive	–	–	–	–	–	–	–
CC(=O)Oc1cc(OC(C)=O)c2ccc(=O)oc2c1	–	–	–	–	–	–	–	7 mm	11 mm	7 mm	7 mm	7 mm	7 mm	7 mm
CC1(C)Oc2ccc3ccc(=O)oc3c2[C@H](O)[C@@H]1O	inactive	inactive	inactive	inactive	inactive	inactive	inactive	–	–	–	–	–	–	–
CC1(C)C=Cc2cc3ccc(=O)oc3cc2O1	inactive	inactive	inactive	inactive	inactive	inactive	inactive	–	–	–	–	–	–	–
CCN[C@@H]1C[C@H](N)[C@@H](O[C@H]2OC(CN)=CC[C@H]2N)[C@H](O)[C@H]1O[C@H]1OC[C@](C)(O)[C@H](NC)[C@H]1O [NETILMICIN]	–	–	–	–	–	–	–	>16 mm	>16 mm	>16 mm	11 mm	–	>16 mm	>16 mm
CC1(C)CC(O)c2c(ccc3ccc(=O)oc23)O1 (stereo not given)	inactive	inactive	inactive	inactive	inactive	inactive	inactive	–	–	–	–	–	–	–
COc1cc2oc(=O)ccc2c2c1C=CC(C)(C)O2 [ALLOXANTHOXYLETIN]	–	–	–	–	–	–	–	7 mm	7 mm	11 mm	7 mm	7 mm	7 mm	7 mm
CC1(C)S[C@@H]2[C@H](NC(=O)[C@H](N)c3ccc(O)cc3)C(=O)N2[C@H]1C(=O)O [AMOXICILLIN]	–	–	–	–	–	–	–	>16 mm	>16 mm	>16 mm	11 mm	–	>16 mm	>16 mm
COc1cc2c(c3oc(=O)ccc13)C(O)CC(C)(C)O2 (racemic)	inactive	inactive	inactive	inactive	inactive	inactive	inactive	–	–	–	–	–	–	–
CC1(C)Oc2ccc3ccc(=O)oc3c2[C@H](O)[C@H]1Br	inactive	inactive	inactive	inactive	inactive	inactive	inactive	–	–	–	–	–	–	–
O=C(O)[C@H]1/C(=C/CO)O[C@@H]2CC(=O)N21 [CLAVULANIC ACID]	–	–	–	–	–	–	–	>16 mm	>16 mm	>16 mm	> 16 mm	–	>16 mm	>16 mm
COc1cc2c(c3oc(=O)ccc13)[C@H](OC(C)=O)[C@H](OC(C)=O)C(C)(C)O2 (racemic)	inactive	inactive	inactive	inactive	inactive	inactive	inactive	–	–	–	–	–	–	–
COc1cc2c(c3oc(=O)ccc13)C(OC(C)=O)CC(C)(C)O2 (racemic)	–	–	–	–	–	–	–	11 mm	11 mm	<7 mm	<7 mm	7 mm	<7 mm	<7 mm
CC1(C)C=Cc2c(ccc3ccc(=O)oc23)O1	inactive	inactive	inactive	inactive	inactive	inactive	inactive	–	–	–	–	–	–	–
CC(=O)Oc1cc2oc(=O)ccc2c2c1C=CC(C)(C)O2	–	–	–	–	–	–	–	7 mm	7 mm	7 mm	7 mm	7 mm	7 mm	7 mm
COc1cc2c(c3oc(=O)ccc13)[C@H](OC(=O)c1ccccc1)[C@@H](Br)C(C)(C)O2 (racemic)	–	–	–	–	–	–	–	7 mm	7 mm	11 mm	7 mm	7 mm	7 mm	7 mm
CC1(C)C=Cc2c(c3c(c4ccc(=O)oc24)OC(C)(C)C=C3)O1 [DIPETALOLACTONE]	–	–	–	–	–	–	–	11 mm	7 mm	11 mm	7 mm	7 mm	7 mm	7 mm
O=c1ccc2c(O)cc(O)cc2o1	–	–	–	–	–	–	–	7 mm	7 mm	7 mm	7 mm	7 mm	7 mm	7 mm
COc1cc2c(c3oc(=O)ccc13)C=CC(C)(C)O2	–	–	–	–	–	–	–	7 mm	7 mm	11 mm	7 mm	11 mm	7 mm	7 mm
CC1(C)C=Cc2c(O)cc3oc(=O)ccc3c2O1	inactive	inactive	inactive	inactive	inactive	inactive	inactive	–	–	–	–	–	–	–
CC(=O)Oc1cc2c(c3oc(=O)ccc13)C=CC(C)(C)O2	–	–	–	–	–	–	–	7 mm	7 mm	7 mm	7 mm	7 mm	7 mm	7 mm
COc1cc2c(c3oc(=O)ccc13)[C@H](O)[C@@H](Br)C(C)(C)O2 (racemic)	–	–	–	–	–	–	–	7 mm	7 mm	11 mm	7 mm	7 mm	7 mm	7 mm
COc1cc(OC)c2ccc(=O)oc2c1 [CITROPTEN]	–	–	–	–	–	–	–	7 mm	11 mm	11 mm	7 mm	7 mm	7 mm	7 mm
COc1cc2c(c3oc(=O)ccc13)[C@H](OC(C)=O)[C@@H](Br)C(C)(C)O2 (racemic)	–	–	–	–	–	–	–	7 mm	11 mm	<7 mm	<7 mm	7 mm	<7 mm	<7 mm
CC1(C)C=Cc2c(cc(O)c3ccc(=O)oc23)O1	inactive	inactive	inactive	inactive	inactive	inactive	inactive	–	–	–	–	–	–	–
CC(=O)O[C@H]1c2c(ccc3ccc(=O)oc23)OC(C)(C)[C@H]1OC(C)=O	inactive	inactive	inactive	inactive	inactive	inactive	inactive	–	–	–	–	–	–	–
